Key:
[1] = species on record: Rattus norvegicus; assay: Vasodilation of phenylephrine-induced contraction in Wistar rat aorta; type: functional
Outline: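 Thoracic aortic strips from male Wistar rats (180-200 g) were equilibrated 120 min and precontracted with 1 μM L-phenylephrine. At plateau, cumulative concentrations of vasodilator were added, with DMSO as vehicle. Relaxation was recorded isometrically and reported as EC50 ± SE (μM).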

[2] = Stability in human serum at 100 uM after 24 hrs; type: ADME, cell-free; settings: read-out: Stability
Outline: (§1)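 Compound incubated at 37 ± 0.5 °C in human serum or human whole blood. Aliquots taken at set times were diluted 1:2 with acetonitrile containing 0.1% TFA to deproteinize, then sonicated, vortexed, centrifuged 15 min at 2150 × g and filtered.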

[3] = species on record: Rattus norvegicus; assay: Vasodilation of phenylephrine-induced contraction in Wistar rat aorta in the presence of ODQ; type: functional
Outline: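 Rat aortic strips (male Wistar, 180-200 g) were equilibrated 120 min. 1 μM ODQ (sGC inhibitor) was added to the bath 5 min before contraction with 1 μM L-phenylephrine. At plateau, cumulative vasodilator concentrations were added. Isometric relaxation was recorded and given as EC50 ± SE (μM).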

[4] = biological target: T1, Prostaglandin G/H synthase 2 (Homo sapiens, UniProt P35354)
T1 sequence (P35354 whole entry): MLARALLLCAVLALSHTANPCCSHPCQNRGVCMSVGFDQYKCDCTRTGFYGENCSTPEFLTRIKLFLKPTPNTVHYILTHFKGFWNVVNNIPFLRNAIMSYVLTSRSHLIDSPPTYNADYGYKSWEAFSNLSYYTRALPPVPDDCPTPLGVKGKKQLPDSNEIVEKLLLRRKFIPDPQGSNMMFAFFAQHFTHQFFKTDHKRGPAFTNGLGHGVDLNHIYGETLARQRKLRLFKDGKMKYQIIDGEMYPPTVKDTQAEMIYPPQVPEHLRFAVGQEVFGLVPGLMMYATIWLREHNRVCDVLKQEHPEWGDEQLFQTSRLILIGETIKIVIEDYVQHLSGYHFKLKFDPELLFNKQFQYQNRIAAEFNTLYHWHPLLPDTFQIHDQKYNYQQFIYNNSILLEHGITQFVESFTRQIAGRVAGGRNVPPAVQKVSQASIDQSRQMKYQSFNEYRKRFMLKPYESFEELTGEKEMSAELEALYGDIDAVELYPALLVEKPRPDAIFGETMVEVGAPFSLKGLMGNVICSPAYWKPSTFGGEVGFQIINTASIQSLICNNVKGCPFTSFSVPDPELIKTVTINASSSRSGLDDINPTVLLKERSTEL

[5] = biological target: Prostaglandin G/H synthase 1 (Homo sapiens, UniProt P23219); assay: Inhibition of COX1 in human whole blood assessed as TxB2 production after 1 hr; type: tissue-based
[6] = Stability in human whole blood at 100 uM after 24 hrs; type: ADME, tissue-based; settings: read-out: Stability; outline: as §1
[7] = species on record: Rattus norvegicus; assay: Vasodilation of phenylephrine-induced contraction in Wistar rat aorta in the presence of HbO2; type: functional

Prostaglandin G/H synthase 1, sequence (P23219 whole entry): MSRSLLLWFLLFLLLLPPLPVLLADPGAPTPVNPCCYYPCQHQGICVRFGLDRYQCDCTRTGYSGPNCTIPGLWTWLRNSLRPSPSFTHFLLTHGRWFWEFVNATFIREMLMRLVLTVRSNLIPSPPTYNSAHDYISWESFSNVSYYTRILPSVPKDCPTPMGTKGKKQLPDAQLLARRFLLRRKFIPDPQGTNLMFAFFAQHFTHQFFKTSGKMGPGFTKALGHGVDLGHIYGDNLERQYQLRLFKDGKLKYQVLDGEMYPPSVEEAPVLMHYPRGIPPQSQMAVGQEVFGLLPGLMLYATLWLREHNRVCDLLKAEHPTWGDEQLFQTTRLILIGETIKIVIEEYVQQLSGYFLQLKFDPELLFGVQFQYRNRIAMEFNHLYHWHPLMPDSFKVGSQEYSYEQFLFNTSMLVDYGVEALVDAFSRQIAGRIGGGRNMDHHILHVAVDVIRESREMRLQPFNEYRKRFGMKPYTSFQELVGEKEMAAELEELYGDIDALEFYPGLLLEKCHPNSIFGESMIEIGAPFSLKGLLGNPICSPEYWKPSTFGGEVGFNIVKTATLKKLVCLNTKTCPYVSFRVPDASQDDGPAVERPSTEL

Row | SMILES | EC50 [1] [µM] | remaining at 24 h, 100 µM [2] [%] | EC50 [3] [µM] | IC50 [4] [µM] | IC50 [5] [µM] | remaining at 24 h, 100 µM [6] [%] | EC50 [7] [µM]
1 | CS(=O)(=O)c1ccc(-n2cnc(Cl)c2-c2ccc(OCCCO[N+](=O)[O-])c(F)c2)cc1 | 0.078 | > 98 | 6.3 | 14 | > 100 | 60.6 | 
2 | CS(=O)(=O)c1ccc(-n2cnc(Cl)c2-c2ccc(OCCO)c(F)c2)cc1 |  |  |  | 56 | > 100 |  | 
3 | CS(=O)(=O)c1ccc(-n2cnc(Cl)c2-c2ccc(OCCCO)c(F)c2)cc1 |  |  |  | > 100 | > 100 |  | 
4 | NS(=O)(=O)c1ccc(-n2cnc(Cl)c2-c2ccc(OCCCO[N+](=O)[O-])c(F)c2)cc1 | 0.1 | > 98 | 18 | 16 | > 100 | 64.1 | 
5 | O=[N+]([O-])O[C@H]1CO[C@H]2[C@@H]1OC[C@H]2O[N+](=O)[O-] [ISOSORBIDE DINITRATE] | 4.7 |  | > 100 |  |  |  | 55
6 | CS(=O)(=O)c1ccc(-n2cnc(Cl)c2-c2ccc(OCCO[N+](=O)[O-])c(F)c2)cc1 | 0.021 | > 98 | 6.5 |  | > 100 | 53.3 | 
7 | CS(=O)(=O)c1ccc(-n2cnc(Cl)c2-c2ccc(OCC(CO[N+](=O)[O-])O[N+](=O)[O-])c(F)c2)cc1 (centres undefined) |  | > 97 | > 100 | 76 | > 100 | 43.6 | 0.061
8 | NS(=O)(=O)c1ccc(-n2cnc(Cl)c2-c2ccc(OCCCO)c(F)c2)cc1 |  |  |  | > 100 | > 100 |  | 
9 | NS(=O)(=O)c1ccc(-n2cnc(Cl)c2-c2ccc(OCCO)c(F)c2)cc1 |  |  |  | 20 | > 100 |  | 
10 | COc1ccc(-c2c(Cl)ncn2-c2ccc(S(N)(=O)=O)cc2)cc1F [CIMICOXIB] |  |  | 25 |  | 1.9 |  | 
11 | COc1ccc(-c2c(Cl)ncn2-c2ccc(S(C)(=O)=O)cc2)cc1F |  |  | 24 | 0.09 | 5.8 |  | 
12 | NS(=O)(=O)c1ccc(-n2cnc(Cl)c2-c2ccc(OCCO[N+](=O)[O-])c(F)c2)cc1 | 0.051 | > 98 | 12 |  | > 100 | 58.8 | 
